Measurements taken from ChEMBL document CHEMBL1128436, “Synthesis and biological evaluation of a new series of sterols as potential hypocholesterolemic agents” (1995).
Active and inactive are the calls of the source. The rule behind the calls is not given here.

Experiments:
[1] = molecular target: Low-density lipoprotein receptor (Homo sapiens) (UniProt P01130); assay: Capability of derepressing the transcription of human Low density lipoprotein receptor promoter in the presence of 25-hydroxycholesterol in CHO cells by luciferase assay; type: cell-based
In short: (§1)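 Stably transfected CHO clone S27/B30 (LDL receptor promoter fused to firefly luciferase), grown to confluence (2-3 days, 37 °C, 5% CO2). Then 24 h in serum-free assay medium (DMEM/Ham's F-12 3:1, 0.5% bovine albumin) with 25-hydroxycholesterol 0.5 μg/mL plus compound at 0.30-20 μg/mL from ethanol stock, triplicate wells. Lysate luciferase peak light per μg protein (Coomassie). EC30 = concentration giving 30% rise over control. MA = % specific induction at 20 μg/mL.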

[2] = system: Cricetinae gen. sp.; assay: Total serum cholesterol level with relative to the control value [320(14)] in hamsters at a dose of 0.2% of diet for 1 week; type: functional, Cricetulus griseus
[3] = system: Cricetinae gen. sp.; assay: Serum cholesterol level change relative to the control value [320(14)] in hamsters at a dose of 0.2% of diet for 1 week; type: functional, Cricetulus griseus
[4] = system: CHO; assay: Capability of derepressing the transcription of SV40 promoter in CHO cells by luciferase assay; NA= Not active within the test range 0-20 ug/mL; type: functional, cell-based; conditions: Cricetulus griseus
In short: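 Counter-screen in CHO clone SV40/LN9, with luciferase driven by the SV40 promoter. Confluent monolayers were given compound at 0.30-20 μg/mL for 24 h in serum-free albumin assay medium, triplicate wells. Lysates were read for luciferase peak luminescence, normalized to lysate protein.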

[5] = molecular target: Low-density lipoprotein receptor (Homo sapiens) (UniProt P01130); assay: Capability of derepressing the transcription of Low density lipoprotein receptor promoter in the presence of 25-hydroxycholesterol in CHO cells measured as maximum activity at 20 ug/mL; type: cell-based; in short: as §1
[6] = system: Cricetinae gen. sp.; assay: Serum cholesterol level change relative to the control value (274(23)) in hamsters at a dose of 0.2% of diet for 1 week; type: functional, Cricetulus griseus
[7] = system: Cricetinae gen. sp.; assay: Total serum cholesterol level relative to the control value (274(23)) in hamsters at a dose of 0.2% of diet for 1 week; type: functional, Cricetulus griseus
[8] = molecular target: Low-density lipoprotein receptor (Homo sapiens) (UniProt P01130); assay: Capability of derepressing the transcription of human Low density lipoprotein receptor promoter in the presence of 25-hydroxycholesterol in CHO cells by luciferase assay; NA= Not active within the test range 0-20 ug/mL; type: cell-based; in short: as §1
[9] = species on record: Mesocricetus auratus; assay: Serum cholesterol level change relative to the control value [306(27)] in hamsters at a dose of 0.2% of diet for 1 week
[10] = system: Cricetinae gen. sp.; assay: Total serum cholesterol level with relative to the control value [306(27)] in hamsters at a dose of 0.2% of diet for 1 week; type: functional, Cricetulus griseus

Sequence of Low-density lipoprotein receptor (Homo sapiens) (P01130 whole entry, the tested form may be a part): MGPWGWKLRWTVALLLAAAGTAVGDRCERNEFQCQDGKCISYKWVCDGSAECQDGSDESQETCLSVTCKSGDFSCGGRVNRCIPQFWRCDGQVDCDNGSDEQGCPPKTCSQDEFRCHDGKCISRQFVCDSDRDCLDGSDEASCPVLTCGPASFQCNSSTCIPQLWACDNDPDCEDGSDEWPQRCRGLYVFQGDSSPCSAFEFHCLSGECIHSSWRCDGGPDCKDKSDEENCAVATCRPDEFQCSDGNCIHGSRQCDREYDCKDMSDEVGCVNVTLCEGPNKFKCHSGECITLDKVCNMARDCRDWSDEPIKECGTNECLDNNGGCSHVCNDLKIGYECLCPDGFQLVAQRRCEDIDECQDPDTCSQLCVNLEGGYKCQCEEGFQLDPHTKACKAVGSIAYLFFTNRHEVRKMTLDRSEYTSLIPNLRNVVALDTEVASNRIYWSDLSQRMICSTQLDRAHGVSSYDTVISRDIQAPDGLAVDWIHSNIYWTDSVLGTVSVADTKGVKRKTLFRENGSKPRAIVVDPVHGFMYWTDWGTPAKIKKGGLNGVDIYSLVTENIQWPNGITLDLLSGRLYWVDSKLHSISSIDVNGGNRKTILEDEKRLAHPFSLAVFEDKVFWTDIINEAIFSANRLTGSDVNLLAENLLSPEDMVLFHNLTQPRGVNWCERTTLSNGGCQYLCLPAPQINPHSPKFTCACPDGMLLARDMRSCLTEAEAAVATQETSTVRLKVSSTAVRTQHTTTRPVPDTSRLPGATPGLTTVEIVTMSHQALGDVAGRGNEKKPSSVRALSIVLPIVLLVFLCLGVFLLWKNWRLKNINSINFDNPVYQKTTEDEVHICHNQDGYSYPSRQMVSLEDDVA

Structure (SMILES): CC(C)CCC[C@@H](C)[C@H]1CC[C@H]2[C@@H]3CCC4[C@H](Cc5ccc(OC(F)(F)F)cc5)[C@H](O)CC[C@]4(C)[C@H]3CC[C@]12C (stereo not given in full)
- EC30 [1]: 15 µM
- Total cholesterol [2]: 209 mg/dL
- Control [3]: -34%
- Activity [4]: inactive
- MA [5]: 71%

Structure (SMILES): CC(C)CCC[C@@H](C)[C@H]1CC[C@H]2[C@@H]3CC[C@H]4[C@H](Cc5ccc(F)cc5)[C@@H](O)CC[C@]4(C)[C@H]3CC[C@]12C
- Relative change [6]: 5%
- Total cholesterol [7]: 287 mg/dL

Structure (SMILES): CC(C)CCC[C@@H](C)[C@H]1CC[C@H]2[C@@H]3CCC4[C@H](Cc5ccc(O)cc5)[C@H](O)CC[C@]4(C)[C@H]3CC[C@]12C (stereo not given in full)
- EC30 [8]: inactive
- Relative change [9]: -15%
- Total cholesterol [10]: 261 mg/dL
